Assay outcomes deposited in PubChem by several laboratories.
SUMO1-SIM PPI = SUMO1-SIM interaction modulation. P63165. SUMO1 binding to a labelled peptide, TR-FRET, 1 h. inhibition, % at 20 µM. 360,000 compounds, 0.33% hits. AID 602429; in the data active = inhibition above about 37%
Target sequence (P63165 whole entry, looked up): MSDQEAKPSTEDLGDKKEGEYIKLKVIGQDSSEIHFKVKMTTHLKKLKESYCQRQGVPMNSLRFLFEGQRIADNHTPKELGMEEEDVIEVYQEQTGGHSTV
STEP inh = STEP (human) phosphatase inhibition; P54829; recombinant STEP, OMFP fluorogenic substrate, fluorescence; inhibition, % at 20 µM; 360,000 compounds, 0.25% hits; AID 588621;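 active = inhibition at 20 µM, scaled per plate between control wells, above about 37%, limit read from the data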
Target sequence (P54829 whole entry, looked up): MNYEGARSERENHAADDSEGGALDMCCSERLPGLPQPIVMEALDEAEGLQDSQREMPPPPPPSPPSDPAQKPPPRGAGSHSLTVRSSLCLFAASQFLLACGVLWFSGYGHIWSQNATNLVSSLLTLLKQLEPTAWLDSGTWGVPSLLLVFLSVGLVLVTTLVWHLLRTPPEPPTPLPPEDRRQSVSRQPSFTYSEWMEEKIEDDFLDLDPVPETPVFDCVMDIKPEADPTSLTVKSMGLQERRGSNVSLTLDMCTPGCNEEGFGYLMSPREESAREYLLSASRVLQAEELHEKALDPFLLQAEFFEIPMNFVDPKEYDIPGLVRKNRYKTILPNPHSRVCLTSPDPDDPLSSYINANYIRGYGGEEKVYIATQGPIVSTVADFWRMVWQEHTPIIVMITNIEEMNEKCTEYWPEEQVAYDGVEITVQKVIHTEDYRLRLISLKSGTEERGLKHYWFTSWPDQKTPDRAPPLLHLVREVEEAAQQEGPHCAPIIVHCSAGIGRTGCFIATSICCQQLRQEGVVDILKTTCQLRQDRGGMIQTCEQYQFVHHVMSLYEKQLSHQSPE
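Material: STEP (striatal-enriched tyrosine phosphatase) enzyme, cell-free | Medium: 50 mM Bis-Tris pH 6.0 with 2.5 mM DTT and 0.005% Tween 20 | Read-out: Percent inhibition scaled to no-enzyme and uninhibited-enzyme controls, plate-pattern corrected | Signal: Fluorescence read at 480 nm ex / 540 nm em | Times: 20 min reaction, room temperature, in the dark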
Pemphigus Ab inh = blocks pemphigus antibody binding to human desmoglein-3 | DSG3-coupled beads, scFv-anti-DSG3-GFP binding, flow cytometry; hits give low values | 310,000 compounds, 0.48% hits | binding (percent of control), % at 10 µM | AID 588358;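 active = binding more than 3 SD below its plate's average and above zero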;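 also: hits lower antibody fragment binding to DSG3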
LMPTP inh = blocks human LMPTP phosphatase; 360,000 compounds, 0.22% hits; inhibition, % at 20 µM; recombinant LMPTP-A, OMFP fluorogenic substrate, fluorescence intensity; AID 651560;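 active = compounds that cut the enzyme signal by at least half of the control window in the single-dose screen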
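test system = LMPTP-A | amount = 0.625 nM LMPTP-A final | reagent = fluorogenic phosphatase substrate OMFP at 400 µM final | incubation = 50 min at room temperature | benchmarks = no-enzyme low control, uninhibited high control | medium = Bis-Tris pH 6.0, DTT, detergent | signal = fluorescence intensity of OMFP turnover product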
Scp-1 inhibitor = inhibitors of human Scp-1 phosphatase; 340,000 compounds, 0.88% hits; Recombinant Scp1, phosphopeptide, malachite green phosphate absorbance; inhibition, % at 20 µM;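 active = inhibition above about 50% at 20 µM, limit read from the data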
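assay system = SCP-1 phosphatase catalytic domain, residues 76-261 | buffer or medium = 50 mM Tris acetate pH 5.5, 0.005% Tween-20, 10 mM MgCl2 | incubation = enzyme reaction 45 min at room temperature, colour 5 min, stabilisation 30 min | signal = Phosphate-binding colour reagent, absorbance read at 630 nm | measure = % inhibition at 20 µM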
Scp1 confirm = confirmation of human Scp-1 phosphatase inhibitors | AID 540281 | inhibition, % at 20 µM | recombinant SCP-1 catalytic domain, phosphate release, malachite green absorbance | 2,500 compounds, 61% hits | shares compounds with Scp-1 inhibitor
Scp-1 MG ctr = colorimetric interference in Scp-1 counter-screen; shares compounds with Scp-1 inhibitor; AID 540313; 2,500 tested, under 10 active; apparent inhibition (interference), % at 20 µM; Colorimetric interference counterscreen, malachite green absorbance 630 nm;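 also: compounds added after enzyme reaction finished so only phosphate colour detection is probed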
Scp-1 Tm shift = validation of human Scp-1 inhibitors by thermal shift binding; 1,500 compounds, 25% hits; shares compounds with Scp-1 inhibitor; Recombinant SCP1, Sypro Orange thermal shift Tm; AID 540329; thermal shift relative to vanadate control, % at 40 µM;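 active = substances whose mean melting-temperature shift, as a percentage of the reference inhibitor's shift, reaches about 5.3%, limit read from the data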
STEP conf = confirmation of human STEP phosphatase inhibitors; shares compounds with STEP inh; recombinant STEP, OMFP fluorogenic substrate, fluorescence; inhibition, % at 20 µM; 520 compounds, 32% hits; call rule not given here
Each line names hits and unclear results; the compound was inactive in the other large screens (follow-up assays come after a bar, where shown). In the library only some 1.7% were active in any assay of this set; here they are far more common.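 The calls were made as follows, unless noted: active = inhibition of at least 30% at 20 µM; inactive = the rest.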

Cc1ccc(-c2c(NCCc3ccccc3)c(=O)c2=O)cc1	STEP inh 57, Scp-1 inhibitor 89 | Scp1 confirm 59 | Scp-1 MG ctr inactive | Scp-1 Tm shift inactive | STEP conf inactive
COc1ccc(C)cc1NC(=O)CCCN1C(=O)CN(C)C1=O	none (no result: Pemphigus Ab inh) | Scp1 confirm inactive | Scp-1 MG ctr inactive
O=C(Nc1ccc(Oc2ncnc3cc(Cl)ccc23)nc1)Nc1cccc(C(F)(F)F)c1	none (no result: Pemphigus Ab inh)
Cc1ccc(S(=O)(=O)N2CCOCC2)cc1C(=O)OCC(=O)NCCc1ccccc1	none (no result: Pemphigus Ab inh)
CCN(c1ccccc1)S(=O)(=O)c1cc(C(=O)O)ccc1C	STEP inh 95, LMPTP inh 60, Scp-1 inhibitor 56 | Scp1 confirm 46 | Scp-1 MG ctr inactive | Scp-1 Tm shift inactive | STEP conf inactive
CC(C)NC[C@H](O)COc1ccc(CC(N)=O)cc1	none
CCCCCC(=O)NC(NC(=S)N1CCOCC1)C(Cl)(Cl)Cl (stereo not given)	none
COc1ccccc1C(=O)NC1CCCc2ccccc21 (stereo not given)	none (no result: Pemphigus Ab inh)
Cc1cc(C(=O)N/N=C/c2ccc(-c3cccc(Cl)c3Cl)o2)n[nH]1	STEP inh 61, Scp-1 inhibitor 61 | Scp1 confirm 88 | Scp-1 MG ctr inactive | Scp-1 Tm shift inactive | STEP conf inactive
CCOc1ccc(OCCC(=O)N(CC(C)C)c2c(N)n(Cc3ccccc3)c(=O)[nH]c2=O)cc1	none (no result: Pemphigus Ab inh)
Cc1cccc(-c2nnc(SCC(=O)NCc3ccc4c(c3)OCO4)n2C)c1	none
Cc1c(CC(=O)O)c(=O)oc2c(C)c3occ(-c4ccc(Br)cc4)c3cc12	STEP inh 69, Scp-1 inhibitor 52 | Scp1 confirm 62 | Scp-1 MG ctr inactive | Scp-1 Tm shift inactive | STEP conf inactive
O=C(O)CSc1ncnc2c1sc1nc(-c3ccccc3)c3c(c12)CCC3	STEP inh 48, Scp-1 inhibitor 78 | Scp1 confirm 53 | Scp-1 MG ctr inactive | Scp-1 Tm shift inactive | STEP conf inactive
O=C(O)c1ccc2c(c1)C(=O)N(c1cccc(-c3nc4ccccc4s3)c1)C2=O	STEP inh 81, Scp-1 inhibitor 93 | Scp1 confirm 86 | Scp-1 MG ctr inactive | Scp-1 Tm shift 5.4 | STEP conf 47
CC(=O)Nc1cccc(-c2ccnc3c2CC(C)(C(=O)NCC2CC2)O3)c1 (stereo not given)	none (no result: Pemphigus Ab inh, Scp-1 inhibitor)
O=C(N/N=C/c1ccc(Br)cc1)c1ccc(Br)o1	STEP inh 47, Scp-1 inhibitor 100 | Scp1 confirm 82 | Scp-1 MG ctr inactive | Scp-1 Tm shift inactive | STEP conf 71
O=C(Cn1nnc(-c2ccc(NC(=O)c3ccccc3F)cc2)n1)NCc1ccc(F)cc1	STEP inh 65, Scp-1 inhibitor 52 | Scp1 confirm 68 | Scp-1 MG ctr inactive | Scp-1 Tm shift 8.1 | STEP conf inactive
COc1cccc(N2[C@@H](CC(=O)O)c3ccc(/C=C/C(=O)O)cc3S2(=O)=O)c1	STEP inh 50, Scp-1 inhibitor 70 | Scp1 confirm 54 | Scp-1 MG ctr inactive | Scp-1 Tm shift inactive | STEP conf 36
CCc1ccc(N2CC(C(=O)Nc3ccc(S(=O)(=O)NCC4CCCO4)cc3)CC2=O)cc1 (stereo not given)	none
O=C(CSc1nnc2c(n1)[nH]c1ccc(F)cc12)NCc1ccc(F)cc1	STEP inh 60, Scp-1 inhibitor 65 (no result: Pemphigus Ab inh) | Scp1 confirm inactive | Scp-1 MG ctr inactive | STEP conf inactive
O=S(=O)(Nc1ccccc1)c1cccc2nsnc12	STEP inh 84, LMPTP inh 58, Scp-1 inhibitor 78 | Scp1 confirm 59 | Scp-1 MG ctr inactive | Scp-1 Tm shift inactive | STEP conf 40
O=C(c1ccc([N+](=O)[O-])cc1)c1cc2ccc(O)cc2oc1=O	STEP inh 53, Scp-1 inhibitor 72 | Scp1 confirm 55 | Scp-1 MG ctr inactive | Scp-1 Tm shift 5.7 | STEP conf inactive
O=C(NNc1ncnc2ccccc12)c1cccc(Cl)c1	STEP inh 38, Scp-1 inhibitor 100 | Scp1 confirm 91 | Scp-1 MG ctr inactive | Scp-1 Tm shift inactive | STEP conf inactive
COc1ccccc1NS(=O)(=O)c1cccc(NS(=O)(=O)c2cc(C(=O)O)ccc2Cl)c1	none (no result: Scp-1 inhibitor)
Cc1c(Cl)cnn1CC(=O)NC1C(=O)N2C(C(=O)O)=C(CSc3nnnn3C)CSC12 (stereo not given)	none
O=c1c(C=Nc2ccc(Cl)cc2)c[nH]n1-c1cccc(Cl)n1	STEP inh 79, LMPTP inh 62, Scp-1 inhibitor 102 | Scp1 confirm 99 | Scp-1 MG ctr inactive | Scp-1 Tm shift inactive | STEP conf inactive
CCCCNC(=O)C1(C)CCC(=O)N1CCCn1ccnc1 (stereo not given)	none (no result: Pemphigus Ab inh, Scp-1 inhibitor)
C[C@H]1CN([C@@H](C)CO)S(=O)(=O)c2ccc(Br)cc2O[C@H]1CN(C)C(=O)C1CCC1	none (no result: Scp-1 inhibitor)
Cc1cc(C)c(N(CC(=O)NC(C)(C)C)C(=O)CNC(=O)c2cccs2)c(C)c1	none (no result: Pemphigus Ab inh)
O=C(N/N=C/c1cccc(Cl)c1)C(c1ccncc1)N1CCOCC1 (stereo not given)	none
CCn1c(=S)sc2c(=O)n(CC(=O)Nc3ccccc3C(F)(F)F)c(C)nc21	STEP inh 87, LMPTP inh 67, Scp-1 inhibitor 68 | Scp1 confirm inactive | Scp-1 MG ctr inactive | STEP conf inactive
O=C(N/N=C/c1cccc([N+](=O)[O-])c1)c1cc2ccccc2o1	STEP inh 63, Scp-1 inhibitor 51 | Scp1 confirm inactive | Scp-1 MG ctr inactive | STEP conf inactive
NC1=NC(=O)/C(=C\c2cc([N+](=O)[O-])ccc2Cl)S1	none
CCN(CC)S(=O)(=O)c1ccc2oc(C(=O)NC(C)C)c(C)c2c1	none (no result: Pemphigus Ab inh)
O=c1cc(-c2ccsc2)oc2cc(-c3ccc4c(c3)OCO4)ccc12	STEP inh 46, LMPTP inh 68, Scp-1 inhibitor 68 | Scp1 confirm 53 | Scp-1 MG ctr inactive | Scp-1 Tm shift inactive | STEP conf inactive
CC(/C=N/NC(=O)c1ccc(Br)cc1)=C\c1ccccc1	STEP inh 55, LMPTP inh 55, Scp-1 inhibitor 94 | Scp1 confirm 89 | Scp-1 MG ctr inactive | Scp-1 Tm shift inactive | STEP conf inactive
COc1ccc(Cc2n[nH]c(=O)c3ccccc23)cc1OC	none
O=C(CCCN1C(=O)/C(=C\c2ccccc2)SC1=S)Nc1cccc(C(=O)O)c1	none
CC(=O)N(CCCNC(=O)c1ccccc1)C(=O)c1ccccc1	none
Cc1cc(N)n(-c2ccc(Oc3ccccc3)c(S(=O)(=O)O)c2)n1	STEP inh 43, Scp-1 inhibitor 75 | Scp1 confirm 60 | Scp-1 MG ctr inactive | Scp-1 Tm shift inactive | STEP conf inactive
